Reference: article PMC2659725 (Archives of biochemistry and biophysics, 2009)
Entries after “also recorded” stand apart in the source; their conditions may differ. Where two headings read alike, the source gives them in different places.

Assays:
tubulin [1] = molecular target: tubulin (Bos taurus, UniProt P81947+Q6B856); type: biochemical, bovine; conditions: for Effect on paclitaxel-induced tubulin assembly: 30 μM tubulin, 30 μM paclitaxel
tubulin E-site = conditions: read-out: Kd for GDP binding to the E-site; cited from earlier work
microtubules = microtubules (Bos taurus, UniProt P81947+Q6B856); assay: Lengths of paclitaxel-induced microtubules by electron microscopy; type: biochemical, bovine; conditions: for Mean microtubule length ± SD, Average / Mean microtubule length ± SD, Experiment I / Mean microtubule length ± SD, Experiment II: paclitaxel-induced microtubules
In short: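 Paclitaxel-induced polymers were formed with GDP at the stated levels and monitored turbidimetrically. Samples were placed on carbon-coated formvar copper grids and stained with 1% uranyl acetate. Lengths were measured from EM negatives.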

[2] = tested on: taxoid site of microtubules; assay: Displacement of a fluorescent taxoid analog from microtubules; type: binding; conditions: fluorescence anisotropy; personal communication, Dr. Fernando Díaz
[3] = tested on: subtilisin-treated tubulin; assay: Paclitaxel-induced assembly of subtilisin-treated tubulin; type: biochemical, bovine; conditions: same tubulin concentration (10 μM)
tubulin with MAPs = tubulin with MAPs (Bos taurus, UniProt P81947+Q6B856); assay: Paclitaxel-induced tubulin assembly with heat-treated MAPs; type: biochemical, bovine
tubulin [4] = conditions: paclitaxel, 37 °C, cited from earlier work
tubulin [5] = assay: Critical concentration of tubulin for paclitaxel-induced assembly; type: biochemical, bovine; conditions: 10 μM paclitaxel
In short: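 Bovine brain tubulin, MAP-free, carrying E-site GDP and N-site GTP, with no exogenous GTP or Mg2+. Assay buffer 0.1 M Mes (pH 6.9) with 10 μM paclitaxel, plus heat-treated MAPs or MAPs with GTP where indicated. Components mixed at 0 °C, held 2 min, jumped to 30 °C and followed about 30 min. Turbidity read at 350 nm.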

Chain of tubulin (Bos taurus, UniProt P81947+Q6B856) (P81947 whole entry): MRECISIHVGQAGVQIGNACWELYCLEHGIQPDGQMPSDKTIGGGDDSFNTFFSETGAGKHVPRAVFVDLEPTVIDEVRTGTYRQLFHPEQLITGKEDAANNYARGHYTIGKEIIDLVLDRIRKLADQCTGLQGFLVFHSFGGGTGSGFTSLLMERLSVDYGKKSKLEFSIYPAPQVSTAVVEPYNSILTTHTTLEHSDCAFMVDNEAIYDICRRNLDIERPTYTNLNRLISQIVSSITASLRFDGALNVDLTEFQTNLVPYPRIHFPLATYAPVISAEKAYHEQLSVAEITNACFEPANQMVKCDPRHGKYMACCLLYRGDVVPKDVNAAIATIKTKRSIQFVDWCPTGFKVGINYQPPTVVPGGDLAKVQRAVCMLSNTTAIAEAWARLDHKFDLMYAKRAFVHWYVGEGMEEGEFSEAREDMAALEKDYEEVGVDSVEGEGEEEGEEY
Chain of tubulin (Bos taurus, UniProt P81947+Q6B856) (Q6B856 whole entry): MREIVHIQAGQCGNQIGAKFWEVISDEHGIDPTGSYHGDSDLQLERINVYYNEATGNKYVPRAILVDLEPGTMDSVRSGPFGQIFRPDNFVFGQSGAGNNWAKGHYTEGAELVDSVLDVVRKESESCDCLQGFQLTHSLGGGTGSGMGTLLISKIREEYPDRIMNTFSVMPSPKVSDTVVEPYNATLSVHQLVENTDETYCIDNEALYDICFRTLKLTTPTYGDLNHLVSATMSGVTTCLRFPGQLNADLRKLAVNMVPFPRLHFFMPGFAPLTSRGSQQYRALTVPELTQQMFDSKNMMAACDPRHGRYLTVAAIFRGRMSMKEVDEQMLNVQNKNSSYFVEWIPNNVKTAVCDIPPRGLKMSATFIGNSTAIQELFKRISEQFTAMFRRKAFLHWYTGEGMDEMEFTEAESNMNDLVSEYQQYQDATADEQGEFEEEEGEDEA
Chain of microtubules (P81947 whole entry): as the sequence (P81947 whole entry) above
Chain of microtubules (Q6B856 whole entry): as the sequence (Q6B856 whole entry) above
Chain of tubulin with MAPs (P81947 whole entry): as the sequence (P81947 whole entry) above
Chain of tubulin with MAPs (Q6B856 whole entry): as the sequence (Q6B856 whole entry) above

In the case of Nc1ncnc2c1ncn2[C@@H]1O[C@H](COP(=O)(O)OP(=O)(O)O)[C@@H](O)[C@H]1O [ADP], the “Effect on paclitaxel-induced tubulin assembly” value (“Effect” below) (tubulin [1]; no exogenous GTP) is reported as “had any inhibitory effect, nor did”.
With Nc1ncnc2c1ncn2[C@@H]1O[C@H](COP(=O)(O)OP(=O)(O)OP(=O)(O)O)[C@@H](O)[C@H]1O [ATP] the “Effect” value (tubulin [1]; no exogenous GTP) was “weak inhibitory effect; also recorded: extensive inhibition; also recorded: inhibited”.
For Nc1ccn([C@@H]2O[C@H](COP(=O)(O)OP(=O)(O)O)[C@@H](O)[C@H]2O)c(=O)n1 [CDP], the “Effect” value (tubulin [1]; no exogenous GTP) was “had any inhibitory effect, nor did”.
With Nc1ccn([C@@H]2O[C@H](COP(=O)(O)OP(=O)(O)OP(=O)(O)O)[C@@H](O)[C@H]2O)c(=O)n1 [CTP] the “Effect” value (tubulin [1]; no exogenous GTP) was “Still weaker effects”.
In the case of Nc1nc2c(ncn2[C@@H]2O[C@H](COP(=O)(O)OP(=O)(O)O)[C@@H](O)[C@H]2O)c(=O)[nH]1 [GDP], the Kd (tubulin E-site) is given as 20 to 60 nM, the “Mean microtubule length ± SD, Average” value (microtubules; 5 μM GDP) is given as 2.8 ± 2.1 μm and the “Mean microtubule length ± SD, Experiment I” value (microtubules; 5 μM GDP) is given as 3.7 ± 2.2 μm. The “Mean microtubule length ± SD, Experiment II” value (microtubules; 5 μM GDP) was 2.1 ± 1.5 μm, the “Mean microtubule length ± SD, Average” value (microtubules; 10 μM GDP) was 2.8 ± 2.1 μm and the “Mean microtubule length ± SD, Experiment I” value (microtubules; 10 μM GDP) was 3.5 ± 2.3 μm. The “Mean microtubule length ± SD, Experiment II” value (microtubules; 10 μM GDP) was 2.2 ± 1.6 μm, the “Mean microtubule length ± SD, Average” value (microtubules; 50 μM GDP) was 2.7 ± 2.4 μm and the “Mean microtubule length ± SD, Experiment I” value (microtubules; 50 μM GDP) was 4.5 ± 3.2 μm. For the same molecule, the “Mean microtubule length ± SD, Experiment II” value (microtubules; 50 μM GDP) was 2.0 ± 1.5 μm, the “Change in average microtubule length” value (microtubules; whatever the GDP concentration (5-50 μM)) was “essentially no change” and the “Effect” value (tubulin [1]; 5 μM GDP) was “significant inhibitory effect”. The “Effect” value (tubulin [1]; 100 μM GDP) was “almost totally eliminated”, the “Increase of the IC50 when 2 mM MgCl2 was added” value (tubulin [1]; 57 vs 15 μM) was roughly 4 fold and the “Displacement of fluorescent taxoid analog from microtubules” value [2] was “unable to displace the fluorescent taxoid”. The “IC50 with subtilisin-treated tubulin lower than value obtained with MAPs” value [3] was “about 40%”.
With Nc1nc2c(ncn2[C@@H]2O[C@H](COP(=O)(O)OP(=O)(O)OP(=O)(O)O)[C@@H](O)[C@H]2O)c(=O)[nH]1 [GTP] the “Effect” value (tubulin [1]; no exogenous GTP) was “enhancing assembly”.
In the case of O=c1[nH]cnc2c1ncn2[C@@H]1O[C@H](COP(=O)(O)OP(=O)(O)O)[C@@H](O)[C@H]1O [IDP], the “Effect” value (tubulin [1]; no exogenous GTP) is reported as “had any inhibitory effect, nor did”.
In the case of O=c1[nH]cnc2c1ncn2[C@@H]1O[C@H](COP(=O)(O)OP(=O)(O)OP(=O)(O)O)[C@@H](O)[C@H]1O [ITP], the “Effect” value (tubulin [1]; no exogenous GTP) is reported as “stimulatory”.
With O=c1ccn([C@@H]2O[C@H](COP(=O)(O)OP(=O)(O)O)[C@@H](O)[C@H]2O)c(=O)[nH]1 [UDP] the “Effect” value (tubulin [1]; no exogenous GTP) was “had any inhibitory effect, nor did”.
In the case of O=c1ccn([C@@H]2O[C@H](COP(=O)(O)OP(=O)(O)OP(=O)(O)O)[C@@H](O)[C@H]2O)c(=O)[nH]1 [UTP], the “Effect” value (tubulin [1]; no exogenous GTP) is reported as “stimulatory”.
With O=c1[nH]c(=O)c2ncn([C@@H]3O[C@H](COP(=O)(O)OP(=O)(O)OP(=O)(O)O)[C@@H](O)[C@H]3O)c2[nH]1 [XTP] the “Effect” value (tubulin [1]; no exogenous GTP) was “stimulatory”.
COc1cc2cc(c1Cl)N(C)C(=O)C[C@H](OC(=O)[C@H](C)N(C)C(C)=O)[C@]1(C)O[C@H]1[C@H](C)[C@@H]1C[C@@](O)(NC(=O)O1)[C@H](OC)/C=C/C=C(\C)C2 [maytansine] gave an IC50 (tubulin [1]) of less than 5 µM and an IC50 (tubulin with MAPs) of less than 5 µM.
In the case of CC(=O)O[C@H]1C(=O)[C@@]2(C)[C@H]([C@H](OC(=O)c3ccccc3)[C@]3(O)C[C@H](OC(=O)[C@H](O)[C@@H](NC(=O)c4ccccc4)c4ccccc4)C(C)=C1C3(C)C)[C@]1(OC(C)=O)CO[C@@H]1C[C@@H]2O [paclitaxel, Paclitaxel], the “Critical concentration of tubulin” value (tubulin [4]; no GTP, no MAPs, obtained previously) is listed as 22 to 28 µM, the “Critical concentration of tubulin” value (tubulin [4]; with MAPs, different protein preparations) is listed as 2 to 5 µM and the “Reduction in critical concentration by subtilisin treatment” value (tubulin [5]; 15 μM to 1.6 μM) is listed as roughly 10 fold. For the same molecule, the “Critical concentration of tubulin” value (tubulin [5]; 30 °C, MAPs alone added) was “about 3.5 μM”, the “Critical concentration of tubulin” value (tubulin [5]; both MAPs and GTP added) was “less than 1 μM” and the “Critical concentration of subtilisin-treated tubulin” value (tubulin [5]; subtilisin-treated tubulin) was 1.6 µM. For the same molecule, the “Extent of tubulin assembly” value (tubulin [1]; tubulin and paclitaxel both at 10 μM, no GTP, no MAPs) was “negligible assembly”.
With COc1cc([C@@H]2c3cc4c(cc3[C@H](O)[C@H]3COC(=O)[C@H]23)OCO4)cc(OC)c1OC [podophyllotoxin, Podophyllotoxin] the IC50 (tubulin with MAPs) was less than 5 µM.
